Reference: ChEMBL document CHEMBL1144825, “A different molecular mechanism underlying antimicrobial and hemolytic actions of temporins A and L” (J Med Chem, 2008)

System: Yersinia pseudotuberculosis
Assay: Antimicrobial activity against Yersinia pseudotuberculosis YP3 after 18 to 20 hrs by micro-broth dilution method
Format: functional
Conditions: not given
Method in brief: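 Microbroth dilution per NCCLS (2001). Mid-log bacteria at 2 × 10^6 CFU/mL in Mueller-Hinton broth are mixed 1:1 with MH broth holding serial 2-fold peptide dilutions in 20% ethanol, range 0.75-24 µM. Plates are incubated 18–20 h at 37 °C and growth is read as A600. MIC is the lowest concentration giving 100% growth inhibition.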
H-FLPLIGRVLSGIL-NH2 [TEMPORIN A] showed an MIC of 12 µM.
In the case of “H-FLQLIGRVLSGIL-NH2 [GLN-TA, TEMPORIN A]”, the MIC is reported as 6 µM.
Work on H-FVPWFSKFLGRIL-NH2 yielded an MIC of 3 µM.
For H-FVQWFSKFLGRIL-NH2 [TEMPORIN L], the MIC was 3 µM.

System: not listed separately
Assay: Toxicity assessed as hemolytic activity in human erythrocytes at 12 uM after 30 mins
Format: cell-based, Erythrocyte
Conditions: read-out: Activity
Method in brief: (§1)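 Human erythrocyte suspension in 0.9% (w/v) NaCl incubated 30 min at 37 °C with gentle mixing alongside serial 2-fold peptide dilutions (peptide dissolved in 20% ethanol). After centrifugation, supernatant absorbance read at 415 nm. Complete lysis reference obtained by suspending erythrocytes in distilled water.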
Work on H-FLPLIGRVLSGIL-NH2 [TEMPORIN A] yielded a hemolysis at 0.5 h, 12 µM of 6%.
“H-FLQLIGRVLSGIL-NH2 [GLN-TA, TEMPORIN A]” gave a hemolysis at 0.5 h, 12 µM of 70%.
With H-FVPWFSKFLGRIL-NH2 the hemolysis at 0.5 h, 12 µM was 42%.
H-FVQWFSKFLGRIL-NH2 [TEMPORIN L] showed a hemolysis at 0.5 h, 12 µM of 92%.

System: not listed separately
Assay: Toxicity assessed as hemolytic activity in human erythrocytes at 6 uM after 30 mins
Format: cell-based, Erythrocyte
Conditions: read-out: Activity
Method in brief: as §1
H-FLPLIGRVLSGIL-NH2 [TEMPORIN A] gave a hemolysis at 0.5 h, 6 µM of 4.5%.
“H-FLQLIGRVLSGIL-NH2 [GLN-TA, TEMPORIN A]” gave a hemolysis at 0.5 h, 6 µM of 18%.
In the case of H-FVPWFSKFLGRIL-NH2, the hemolysis at 0.5 h, 6 µM is reported as 10%.
H-FVQWFSKFLGRIL-NH2 [TEMPORIN L] showed a hemolysis at 0.5 h, 6 µM of 48%.

System: Saccharomyces cerevisiae
Assay: Antimicrobial activity against Saccharomyces cerevisiae after 18 to 20 hrs by micro-broth dilution method
Format: functional
Conditions: not given
Method in brief: (§2)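 Yeasts tested by NCCLS (2001) microbroth dilution in Winge medium: cells mixed 1:1 with medium containing peptide in serial 2-fold dilutions (20% ethanol), range 0.75-24 µM. Incubated 18–20 h at 30 °C; absorbance read at 600 nm. MIC defined as the peptide concentration giving 100% growth inhibition.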
For H-FLPLIGRVLSGIL-NH2 [TEMPORIN A], the MIC was 6 µM.
“H-FLQLIGRVLSGIL-NH2 [GLN-TA, TEMPORIN A]” gave an MIC of 6 µM.
Substance H-FVPWFSKFLGRIL-NH2 has an MIC of 6 µM.
In the case of H-FVQWFSKFLGRIL-NH2 [TEMPORIN L], the MIC is reported as 6 µM.

System: Staphylococcus epidermidis
Assay: Antimicrobial activity against Staphylococcus epidermidis ATCC 12228 after 18 to 20 hrs by micro-broth dilution method
Format: functional
Conditions: not given
Method in brief: (§3)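 Microbroth dilution per NCCLS (2001): midlog-phase bacteria at 2 × 10^6 CFU/mL in Mueller-Hinton medium mixed 1:1 with MH broth containing peptide in serial 2-fold dilutions (20% ethanol), range 0.75-24 µM. Incubated 18–20 h at 37 °C; growth read as absorbance at 600 nm. MIC taken as the lowest peptide concentration giving 100% growth inhibition.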
Substance H-FLPLIGRVLSGIL-NH2 [TEMPORIN A] has an MIC of 3 µM.
With “H-FLQLIGRVLSGIL-NH2 [GLN-TA, TEMPORIN A]” the MIC was 1.5 µM.
Work on H-FVPWFSKFLGRIL-NH2 yielded an MIC of 1.5 µM.
In the case of H-FVQWFSKFLGRIL-NH2 [TEMPORIN L], the MIC is reported as 3 µM.

System: Staphylococcus aureus
Assay: Antimicrobial activity against Staphylococcus aureus Cowan 1 after 18 to 20 hrs by micro-broth dilution method
Format: functional
Conditions: not given
Method in brief: as §3
For H-FLPLIGRVLSGIL-NH2 [TEMPORIN A], the MIC was 1.5 µM.
“H-FLQLIGRVLSGIL-NH2 [GLN-TA, TEMPORIN A]” gave an MIC of 1.5 µM.
Work on H-FVPWFSKFLGRIL-NH2 yielded an MIC of 1.5 µM.
H-FVQWFSKFLGRIL-NH2 [TEMPORIN L] gave an MIC of 3 µM.

System: Streptococcus pyogenes
Assay: Antimicrobial activity against Streptococcus pyrogenes ATCC 21547 after 18 to 20 hrs by micro-broth dilution method
Format: functional
Conditions: not given
Method in brief: as §3
Substance H-FLPLIGRVLSGIL-NH2 [TEMPORIN A] has an MIC of 12 µM.
Work on “H-FLQLIGRVLSGIL-NH2 [GLN-TA, TEMPORIN A]” yielded an MIC of 6 µM.
H-FVPWFSKFLGRIL-NH2 showed an MIC of 6 µM.
Work on H-FVQWFSKFLGRIL-NH2 [TEMPORIN L] yielded an MIC of 6 µM.

System: not listed separately
Assay: Toxicity assessed as hemolytic activity in human erythrocytes at 3 uM after 30 mins
Format: cell-based, Erythrocyte
Conditions: read-out: Activity
Method in brief: as §1
Work on H-FLPLIGRVLSGIL-NH2 [TEMPORIN A] yielded a hemolysis at 0.5 h, 3 µM of 3%.
With “H-FLQLIGRVLSGIL-NH2 [GLN-TA, TEMPORIN A]” the hemolysis at 0.5 h, 3 µM was 9%.
Substance H-FVPWFSKFLGRIL-NH2 has a hemolysis at 0.5 h, 3 µM of 6%.
Work on H-FVQWFSKFLGRIL-NH2 [TEMPORIN L] yielded a hemolysis at 0.5 h, 3 µM of 13%.

System: Candida albicans
Assay: Antimicrobial activity against Candida albicans ATCC 10231 after 18 to 20 hrs by micro-broth dilution method
Format: functional
Conditions: not given
Method in brief: as §2
In the case of H-FLPLIGRVLSGIL-NH2 [TEMPORIN A], the MIC is reported as 12 µM.
“H-FLQLIGRVLSGIL-NH2 [GLN-TA, TEMPORIN A]” showed an MIC of 6 µM.
Work on H-FVPWFSKFLGRIL-NH2 yielded an MIC of 6 µM.
In the case of H-FVQWFSKFLGRIL-NH2 [TEMPORIN L], the MIC is reported as 12 µM.

System: Pseudomonas aeruginosa
Assay: Antimicrobial activity against Pseudomonas aeruginosa ATCC 15692 after 18 to 20 hrs by microbroth dilution method
Format: functional
Conditions: not given
Method in brief: as §3
Work on H-FLPLIGRVLSGIL-NH2 [TEMPORIN A] yielded an MIC of over 24 µM.
In the case of “H-FLQLIGRVLSGIL-NH2 [GLN-TA, TEMPORIN A]”, the MIC is reported as over 24 µM.
In the case of H-FVPWFSKFLGRIL-NH2, the MIC is reported as 24 µM.
In the case of H-FVQWFSKFLGRIL-NH2 [TEMPORIN L], the MIC is reported as 24 µM.

System: Staphylococcus aureus
Assay: Antimicrobial activity against Staphylococcus aureus ATCC 25923 after 18 to 20 hrs by micro-broth dilution method
Format: functional
Conditions: not given
Method in brief: as §3
For H-FLPLIGRVLSGIL-NH2 [TEMPORIN A], the MIC was 3 µM.
In the case of “H-FLQLIGRVLSGIL-NH2 [GLN-TA, TEMPORIN A]”, the MIC is reported as 1.5 µM.
Substance H-FVPWFSKFLGRIL-NH2 has an MIC of 3 µM.
For H-FVQWFSKFLGRIL-NH2 [TEMPORIN L], the MIC was 3 µM.

System: Saccharomyces
Assay: Antimicrobial activity against Saccharomyces pombe after 18 to 20 hrs by micro-broth dilution method
Format: functional
Conditions: not given
Method in brief: as §2
For H-FLPLIGRVLSGIL-NH2 [TEMPORIN A], the MIC was 3 µM.
In the case of “H-FLQLIGRVLSGIL-NH2 [GLN-TA, TEMPORIN A]”, the MIC is reported as 3 µM.
In the case of H-FVPWFSKFLGRIL-NH2, the MIC is reported as 3 µM.
Work on H-FVQWFSKFLGRIL-NH2 [TEMPORIN L] yielded an MIC of 6 µM.

System: Staphylococcus capitis
Assay: Antimicrobial activity against Staphylococcus capitis after 18 to 20 hrs by micro-broth dilution method
Format: functional
Conditions: not given
Method in brief: as §3
Work on H-FLPLIGRVLSGIL-NH2 [TEMPORIN A] yielded an MIC of 1.5 µM.
In the case of “H-FLQLIGRVLSGIL-NH2 [GLN-TA, TEMPORIN A]”, the MIC is reported as 1.5 µM.
In the case of H-FVPWFSKFLGRIL-NH2, the MIC is reported as 1.5 µM.
Substance H-FVQWFSKFLGRIL-NH2 [TEMPORIN L] has an MIC of 1.5 µM.

System: not listed separately
Assay: Toxicity assessed as hemolytic activity in human erythrocytes at 24 uM after 30 mins
Format: cell-based, Erythrocyte
Conditions: read-out: Activity
Method in brief: as §1
H-FLPLIGRVLSGIL-NH2 [TEMPORIN A] gave a hemolysis at 0.5 h, 24 µM of 28%.
For “H-FLQLIGRVLSGIL-NH2 [GLN-TA, TEMPORIN A]”, the hemolysis at 0.5 h, 24 µM was 92%.
H-FVPWFSKFLGRIL-NH2 gave a hemolysis at 0.5 h, 24 µM of 92%.
With H-FVQWFSKFLGRIL-NH2 [TEMPORIN L] the hemolysis at 0.5 h, 24 µM was 94%.

System: not listed separately
Assay: Antimicrobial activity against […] faecalis ATCC 29212 after 18 to 20 hrs by microbroth dilution method
Format: functional
Conditions: not given
Method in brief: as §3
Work on H-FLPLIGRVLSGIL-NH2 [TEMPORIN A] yielded an MIC of 12 µM.
For “H-FLQLIGRVLSGIL-NH2 [GLN-TA, TEMPORIN A]”, the MIC was 6 µM.
In the case of H-FVPWFSKFLGRIL-NH2, the MIC is reported as 6 µM.
Substance H-FVQWFSKFLGRIL-NH2 [TEMPORIN L] has an MIC of 6 µM.

System: Escherichia coli
Assay: Antimicrobial activity against Escherichia coli D21 after 18 to 20 hrs by micro-broth dilution method
Format: functional
Conditions: not given
Method in brief: as §3
Substance H-FLPLIGRVLSGIL-NH2 [TEMPORIN A] has an MIC of over 24 µM.
Substance “H-FLQLIGRVLSGIL-NH2 [GLN-TA, TEMPORIN A]” has an MIC of over 24 µM.
In the case of H-FVPWFSKFLGRIL-NH2, the MIC is reported as 12 µM.
With H-FVQWFSKFLGRIL-NH2 [TEMPORIN L] the MIC was 12 µM.

System: Pseudomonas syringae
Assay: Antimicrobial activity against Pseudomonas syringae pv tabaci after 18 to 20 hrs by micro-broth dilution method
Format: functional
Conditions: not given
Method in brief: as §3
H-FLPLIGRVLSGIL-NH2 [TEMPORIN A] showed an MIC of over 24 µM.
Work on “H-FLQLIGRVLSGIL-NH2 [GLN-TA, TEMPORIN A]” yielded an MIC of over 24 µM.
With H-FVPWFSKFLGRIL-NH2 the MIC was 6 µM.
For H-FVQWFSKFLGRIL-NH2 [TEMPORIN L], the MIC was 6 µM.

System: Priestia megaterium
Assay: Antimicrobial activity against Bacillus megaterium Bm11 after 18 to 20 hrs by micro-broth dilution method
Format: functional
Conditions: not given
Method in brief: as §3
Substance H-FLPLIGRVLSGIL-NH2 [TEMPORIN A] has an MIC of 1.5 µM.
“H-FLQLIGRVLSGIL-NH2 [GLN-TA, TEMPORIN A]” showed an MIC of 0.75 µM.
Work on H-FVPWFSKFLGRIL-NH2 yielded an MIC of 1.5 µM.
H-FVQWFSKFLGRIL-NH2 [TEMPORIN L] showed an MIC of 1.5 µM.
